Laboratory results as given in ChEMBL document CHEMBL4680077, “Differentiation of skeletal osteogenic progenitor cells to osteoblasts with 3,4-diarylbenzopyran based amide derivatives: Novel osteogenic agents” (Eur J Med Chem, 2016).
The source made the active and inactive calls. The calls are words filed in the database; no cut-off is given here.

Key:
[1] = Acute toxicity in Swiss albino mouse assessed as tissue protein level at 50 mg/kg, po measured after 7 days (reference value: 0.029 +/- 0.004 mg/ml); assay type: organism-based; details: in vivo, 168 h, time 7 day
[2] = system: Mus musculus; test: In vivo osteogenic activity in ovariectomized BALB/c mouse assessed as decrease in trabecular spacing at 1 to 10 mg/kg, po via gavage administered for 1 month by microCT imaging analysis; assay type: functional, organism-based; details: dose 1-10 mg/kg, time 1.0 months
Method in brief: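 Ovariectomized female balb/c mice, 8 weeks old, 10 per group, received 1.0 or 10.0 mg kg-1 once daily by oral gavage (gum acacia vehicle) for 4 weeks, alongside sham and Ovx vehicle groups. Femurs were scanned by microCT. BV/TV, Tb.N and Tb.Sp were derived by the mean intercept length method. Mean ± SE.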

[3] = Acute toxicity in Swiss albino mouse assessed as relative uterus weight at 50 mg/kg, po measured after 7 days (reference value: 1.63 +/- 0.71 %); assay type: organism-based; details: in vivo, 168 h, time 7 day
[4] = Acute toxicity in Swiss albino mouse assessed as relative ovary weight at 300 mg/kg, po measured after 7 days (reference value: 0.07 +/- 0.02 %); assay type: organism-based; details: in vivo, 168 h, time 7 day
[5] = system: Mus musculus; test: In vivo osteogenic activity in ovariectomized BALB/c mouse assessed as increase in energy required to break bone at 1 to 10 mg/kg, po via gavage administered for 1 month by TKC Muromachi bone strength testing method; assay type: functional, organism-based; details: dose 1-10 mg/kg, time 1.0 months
Method in brief: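 Ovariectomized balb/c mice were gavaged with 1 or 10 mg kg-1 daily for one month. Bones were then tested on a bone strength tester for energy, stiffness and force to break. Mean ± SEM compared with the Ovx vehicle group.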

[6] = system: Mus musculus; test: In vivo osteogenic activity in ovariectomized BALB/c mouse assessed as decrease in serum OCN at 1 to 10 mg/kg, po via gavage administered for 30 days; assay type: functional, organism-based; details: dose 1-10 mg/kg, time 30.0 day
Method in brief: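 Eight-week-old female balb/c mice were ovariectomized and dosed once daily by oral gavage at 1 or 10 mg kg-1 in vehicle (gum acacia in water) for 30 days; sham and Ovx vehicle groups served as controls. Serum CTx and osteocalcin were assayed in duplicate. n = 10 per group; mean ± SEM.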

[7] = Acute toxicity in Swiss albino mouse assessed as neutrophil count at 1000 mg/kg, po measured after 7 days (reference value: 41.50 +/- 4.08 %); assay type: organism-based; details: in vivo, 168 h, time 7 day
[8] = Acute toxicity in Swiss albino mouse assessed as relative spleen weight at 5 mg/kg, po measured after 7 days (reference value: 0.73 +/- 0.14 %); assay type: organism-based; details: in vivo, 168 h, time 7 day
[9] = Acute toxicity in Swiss albino mouse assessed as relative liver weight at 5 mg/kg, po measured after 7 days (reference value: 6.81 +/- 2.14 %); assay type: organism-based; details: in vivo, 168 h, time 7 day
[10] = Clearance in Sprague-Dawley rat at 1 mg/kg, po measured upto 24 hrs by LC-MS/MS analysis; assay type: ADME, organism-based; details: in vivo
Method in brief: (§1)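 Female Sprague-Dawley rats (n = 4), fasted overnight 12–14 h, dosed orally at 1 mg kg-1 as a 0.25% CMC suspension and fed 3 h post-dose. Retro-orbital blood was taken from 0.25 to 24 h. Plasma was hexane-extracted and assayed by LC-MS/MS. Cmax and Tmax were read from the data; other parameters came from non-compartmental analysis. Mean ± S.D.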

[11] = Acute toxicity in Swiss albino mouse assessed as body weight at 300 mg/kg, po observed on day 1 (reference value: 20.38 +/- 0.24 g); assay type: organism-based; details: in vivo, 24 h, time 1 day
[12] = Acute toxicity in Swiss albino mouse assessed as relative testes weight at 5 mg/kg, po measured after 7 days (reference value: 0.62 +/- 0.03 %); assay type: organism-based; details: in vivo, 168 h, time 7 day
[13] = Toxicity in ovariectomized BALB/c mouse assessed as uterine estrogenicity by measuring uterine weights at 1 to 10 mg/kg, po administered for 30 days and measured on day 30; assay type: organism-based; details: in vivo, 720 h, dose 1-10 mg/kg, time 30 day
Method in brief: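 Six-to-eight-week-old balb/c mice (n = 10) were ovariectomized and dosed orally for 30 consecutive days: test agent at 1 or 10 mg kg-1 day-1, or 17β-E2 at 0.01 mg kg-1 day-1. Uterine weights were recorded and compared with the Ovx vehicle group; mean ± SEM.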

[14] = Tmax in Sprague-Dawley rat at 1 mg/kg, po measured upto 24 hrs by LC-MS/MS analysis; assay type: ADME, organism-based; details: in vivo; method in brief: as §1
[15] = Acute toxicity in Swiss albino mouse assessed as relative lung weight at 300 mg/kg, po measured after 7 days (reference value: 0.70 +/- 0.08 %); assay type: organism-based; details: in vivo, 168 h, time 7 day
[16] = Acute toxicity in Swiss albino mouse assessed as malondialdehyde level at 5 mg/kg, po measured after 7 days (reference value: 0.14 +/- 0.01 nM/mg); assay type: organism-based; details: in vivo, 168 h, time 7 day
[17] = Acute toxicity in Swiss albino mouse assessed as relative ovary weight at 1000 mg/kg, po measured after 7 days (reference value: 0.07 +/- 0.02 %); assay type: organism-based; details: in vivo, 168 h, time 7 day
[18] = Acute toxicity in Swiss albino mouse assessed as body weight at 300 mg/kg, po measured on day 7 (reference value: 22.75 +/- 0.38 g); assay type: organism-based; details: in vivo, 168 h, time 7 day
[19] = Acute toxicity in Swiss albino mouse assessed as tissue protein level at 5 mg/kg, po measured after 7 days (reference value: 0.029 +/- 0.004 mg/ml); assay type: organism-based; details: in vivo, 168 h, time 7 day
[20] = Elimination rate constant in Sprague-Dawley rat at 1 mg/kg, po measured upto 24 hrs by LC-MS/MS analysis; assay type: ADME, organism-based; details: in vivo; method in brief: as §1
[21] = Acute toxicity in Swiss albino mouse assessed as SGPT level at 5 mg/kg, po measured after 7 days (reference value: 14.04 +/- 1.45 U/L); assay type: organism-based; details: in vivo, 168 h, time 7 day
[22] = Acute toxicity in Swiss albino mouse assessed as haemoglobin level at 1000 mg/kg, po measured after 7 days (reference value: 10.86 +/- 0.87 g/dL); assay type: organism-based; details: in vivo, 168 h, time 7 day
[23] = Acute toxicity in Swiss albino mouse assessed as ALKP level at 50 mg/kg, po measured after 7 days (reference value: 379.25 +/- 27.08 U/L); assay type: organism-based; details: in vivo, 168 h, time 7 day
[24] = Acute toxicity in Swiss albino mouse assessed as malondialdehyde level at 1000 mg/kg, po measured after 7 days (reference value: 0.14 +/- 0.01 nM/mg); assay type: organism-based; details: in vivo, 168 h, time 7 day
[25] = Acute toxicity in Swiss albino mouse assessed as creatinine level at 50 mg/kg, po measured after 7 days (reference value: 0.97 +/- 0.07 mg/dL); assay type: organism-based; details: in vivo, 168 h, time 7 day
[26] = Acute toxicity in Swiss albino mouse assessed as basophil count at 1000 mg/kg, po measured after 7 days (reference value: 1.50 +/- 0.29 %); assay type: organism-based; details: in vivo, 168 h, time 7 day
[27] = Acute toxicity in Swiss albino mouse assessed as absolute lung weight at 50 mg/kg, po measured after 7 days (reference value: 0.16 +/- 0.01 g); assay type: organism-based; details: in vivo, 168 h, time 7 day
[28] = Acute toxicity in Swiss albino mouse assessed as ALKP level at 1000 mg/kg, po measured after 7 days (reference value: 379.25 +/- 27.08 U/L); assay type: organism-based; details: in vivo, 168 h, time 7 day
[29] = Acute toxicity in Swiss albino mouse assessed as eosinophil count at 50 mg/kg, po measured after 7 days (reference value: 6.34 +/- 1.04 %); assay type: organism-based; details: in vivo, 168 h, time 7 day
[30] = Half life in Sprague-Dawley rat at 1 mg/kg, iv measured upto 24 hrs by LC-MS/MS analysis; assay type: ADME, organism-based; details: in vivo

## CCCCN(C)C(=O)CCCCOc1ccc([C@H]2c3ccc(OC)cc3OC(C)(C)[C@@H]2c2ccccc2)cc1
[1]
  Activity: 0.036 mg/mL
[2]
  Activity: Active
[3]
  Activity: 1.17%
[4]
  Activity: 0.29%
[5]
  Activity: Active
[6]
  Activity: Active
[7]
  Activity: 46.03%
[8]
  Activity: 0.46%
[9]
  Activity: 4.84%
[10]
  CL: 18.3 mL/min/kg
[11]
  Activity: 19.61 g
[12]
  Activity: 0.6%
[13]
  Activity: Non-Toxic
[14]
  Tmax: 1.5 h
[15]
  Activity: 0.73%
[16]
  Activity: 0.14 nM/mg
[17]
  Activity: 0.05%
[18]
  Activity: 23.31 g
[19]
  Activity: 0.035 mg/mL
[20]
  k el at 24 h: 5.39e-05 s⁻¹
[21]
  Activity: 17.44 U/L
[22]
  Activity: 11.35 g/dL
[23]
  Activity: 306.33 U/L
[24]
  Activity: 0.16 nM/mg
[25]
  Activity: 0.8 mg/dL
[26]
  Activity: 1.75%
[27]
  Activity: 0.2 g
[28]
  Activity: 378.12 U/L
[29]
  Activity: 6.99%
[30]
  half-life: 3.52 h
